# From ChEMBL document CHEMBL3351247 (J Med Chem, 2014)
# Target: Kappa-type opioid receptor (Homo sapiens, UniProt P41145)
# Experiment: Agonist activity at human KOR expressed in CHO cells assessed as inhibition of forskolin-induced cAMP accumulation after 30 mins by luminescence assay
# Type: functional, cell-based
# Outline: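 CHO cells stably expressing KOR or MOR, plated at 10 000 cells/well and incubated overnight at 37 °C. Compounds given as 10-point serial dilutions (1% DMSO final) with 20 μM forskolin final in HBSS/10 mM HEPES. Incubation 30 min at 37 °C, then detection reagents overnight at room temperature. HitHunter cAMP luminescence read-out; data normalized to vehicle and forskolin-only controls, nonlinear regression.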
# Sequence of Kappa-type opioid receptor (P41145 whole entry): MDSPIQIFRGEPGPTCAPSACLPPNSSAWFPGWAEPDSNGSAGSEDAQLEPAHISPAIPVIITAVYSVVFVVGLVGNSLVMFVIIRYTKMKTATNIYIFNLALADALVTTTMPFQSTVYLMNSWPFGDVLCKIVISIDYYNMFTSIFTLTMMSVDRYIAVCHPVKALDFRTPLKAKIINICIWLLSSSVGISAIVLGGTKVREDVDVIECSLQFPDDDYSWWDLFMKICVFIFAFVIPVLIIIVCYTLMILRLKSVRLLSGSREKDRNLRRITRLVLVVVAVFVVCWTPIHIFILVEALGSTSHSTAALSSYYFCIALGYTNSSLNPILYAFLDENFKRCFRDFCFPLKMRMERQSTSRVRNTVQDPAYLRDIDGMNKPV
SMILES,EC50 [nM],Emax [%]
COC(=O)[C@@H]1C[C@H](OC(C)=O)C(=O)[C@H]2[C@@]1(C)CC[C@H]1C(=O)O[C@H](c3ccoc3-c3ccc(F)cc3)C[C@]21C,54,100
COC(=O)[C@@H]1C[C@H](OC(C)=O)C(=O)[C@H]2[C@@]1(C)CC[C@H]1C(=O)O[C@H](c3ccoc3-c3cccc4ccccc34)C[C@]21C,37,100
COC(=O)[C@@H]1C[C@H](OC(C)=O)C(=O)[C@H]2[C@@]1(C)CC[C@H]1C(=O)O[C@H](c3ccoc3-c3ccccc3F)C[C@]21C,1.2,100
COC(=O)[C@@H]1C[C@H](OC(C)=O)C(=O)[C@H]2[C@@]1(C)CC[C@H]1C(=O)O[C@H](c3ccoc3-c3ccccc3OC)C[C@]21C,10,100
COC(=O)[C@@H]1C[C@H](OC(C)=O)C(=O)[C@H]2[C@@]1(C)CC[C@H]1C(=O)O[C@H](c3ccoc3-c3cccc([N+](=O)[O-])c3)C[C@]21C,450,100
COC(=O)[C@@H]1C[C@H](OC(C)=O)C(=O)[C@H]2[C@@]1(C)CC[C@H]1C(=O)O[C@H](c3ccoc3-c3ccoc3)C[C@]21C,6.5,100
COC(=O)[C@@H]1C[C@H](OC(C)=O)C(=O)[C@H]2[C@@]1(C)CC[C@H]1C(=O)O[C@H](c3ccoc3-c3ccc4ccccc4c3)C[C@]21C,25,100
COC(=O)[C@@H]1C[C@H](OC(C)=O)C(=O)[C@H]2[C@@]1(C)CC[C@H]1C(=O)O[C@H](c3ccoc3CO)C[C@]21C,3.3,100
COC(=O)[C@@H]1C[C@H](OC(C)=O)C(=O)[C@H]2[C@@]1(C)CC[C@H]1C(=O)O[C@H](c3ccoc3-c3ccccc3[N+](=O)[O-])C[C@]21C,360,100
COC(=O)[C@@H]1C[C@H](OC(C)=O)C(=O)[C@H]2[C@@]1(C)CC[C@H]1C(=O)O[C@H](c3ccoc3-c3ccccc3N)C[C@]21C,430,100
COC(=O)[C@@H]1C[C@H](OC(C)=O)C(=O)[C@H]2[C@@]1(C)CC[C@H]1C(=O)O[C@H](c3ccoc3-c3cccc(N)c3)C[C@]21C,630,100
CCCC#Cc1occc1[C@@H]1C[C@]2(C)[C@H]3C(=O)[C@@H](OC(C)=O)C[C@@H](C(=O)OC)[C@]3(C)CC[C@H]2C(=O)O1,9250,100
COC(=O)[C@@H]1C[C@H](OC(C)=O)C(=O)[C@H]2[C@@]1(C)CC[C@H]1C(=O)O[C@H](c3ccoc3-c3ccco3)C[C@]21C,6.7,100
COC(=O)[C@@H]1C[C@H](OC(C)=O)C(=O)[C@H]2[C@@]1(C)CC[C@H]1C(=O)O[C@H](c3cc(Br)oc3Br)C[C@]21C,240,100
COC(=O)[C@@H]1C[C@H](OC(C)=O)C(=O)[C@H]2[C@@]1(C)CC[C@H]1C(=O)O[C@H](c3ccoc3C#N)C[C@]21C,9.4,100
COC(=O)[C@@H]1C[C@H](OC(C)=O)C(=O)[C@H]2[C@@]1(C)CC[C@H]1C(=O)O[C@H](c3ccoc3C#Cc3ccccc3)C[C@]21C,100,100
COC(=O)[C@@H]1C[C@H](OC(C)=O)C(=O)[C@H]2[C@@]1(C)CC[C@H]1C(=O)O[C@H](c3ccoc3-c3cccc(C)c3)C[C@]21C,3.4,100
COC(=O)[C@@H]1C[C@H](OC(C)=O)C(=O)[C@H]2[C@@]1(C)CC[C@H]1C(=O)O[C@H](c3ccoc3-c3ccc(C)cc3)C[C@]21C,2.3,100
CCc1occc1[C@@H]1C[C@]2(C)[C@H]3C(=O)[C@@H](OC(C)=O)C[C@@H](C(=O)OC)[C@]3(C)CC[C@H]2C(=O)O1,2.9,100
COC(=O)[C@@H]1C[C@H](OC(C)=O)C(=O)[C@H]2[C@@]1(C)CC[C@H]1C(=O)O[C@H](c3ccoc3-c3cccc(OC)c3)C[C@]21C,8.6,100
COC(=O)[C@@H]1C[C@H](OC(C)=O)C(=O)[C@H]2[C@@]1(C)CC[C@H]1C(=O)O[C@H](c3ccoc3-c3ccc(OC)cc3)C[C@]21C,16,100

SMILES,EC50 [nM],Emax [%]
COC(=O)[C@@H]1C[C@H](OC(C)=O)C(=O)[C@H]2[C@@]1(C)CC[C@H]1C(=O)O[C@H](c3ccoc3-c3ccccc3)C[C@]21C,1.3,100
COC(=O)[C@@H]1C[C@H](OC(C)=O)C(=O)[C@H]2[C@@]1(C)CC[C@H]1C(=O)O[C@H](c3ccoc3-c3ccc(C(F)(F)F)cc3)C[C@]21C,1020,100
COC(=O)[C@@H]1C[C@H](OC(C)=O)C(=O)[C@H]2[C@@]1(C)CC[C@H]1C(=O)O[C@H](c3ccoc3C#Cc3ccccc3OC)C[C@]21C,6100,100
COC(=O)[C@@H]1C[C@H](OC(C)=O)C(=O)[C@H]2[C@@]1(C)CC[C@H]1C(=O)O[C@H](c3ccoc3C=O)C[C@]21C,7.3,100
COC(=O)[C@@H]1C[C@H](OC(C)=O)C(=O)[C@H]2[C@@]1(C)CC[C@H]1C(=O)O[C@H](c3ccoc3-c3cccc(F)c3)C[C@]21C,12,100
COC(=O)[C@@H]1C[C@H](OC(C)=O)C(=O)[C@H]2[C@@]1(C)CC[C@H]1C(=O)O[C@H](c3ccoc3/C=C/c3ccccc3)C[C@]21C,20,100
COC(=O)[C@@H]1C[C@H](OC(C)=O)C(=O)[C@H]2[C@@]1(C)CC[C@H]1C(=O)O[C@H](c3ccoc3CCc3ccccc3)C[C@]21C,38,100
COC(=O)[C@@H]1C[C@H](OC(C)=O)C(=O)[C@H]2[C@@]1(C)CC[C@H]1C(=O)O[C@H](c3cc(C)oc3C)C[C@]21C,250,100
COC(=O)[C@@H]1C[C@H](OC(C)=O)C(=O)[C@H]2[C@@]1(C)CC[C@H]1C(=O)O[C@H](c3ccoc3-c3ccccc3C)C[C@]21C,5.4,100
COC(=O)[C@@H]1C[C@H](OC(C)=O)C(=O)[C@H]2[C@@]1(C)CC[C@H]1C(=O)O[C@H](c3ccoc3-c3ccc([N+](=O)[O-])cc3)C[C@]21C,170,100
COC(=O)[C@@H]1C[C@H](OC(C)=O)C(=O)[C@H]2[C@@]1(C)CC[C@H]1C(=O)O[C@H](c3ccoc3C(F)(F)F)C[C@]21C,31,100
COC(=O)[C@@H]1C[C@H](OC(C)=O)C(=O)[C@H]2[C@@]1(C)CC[C@H]1C(=O)O[C@H](c3ccoc3C#Cc3ccccc3C(F)(F)F)C[C@]21C,430,100
COC(=O)[C@@H]1C[C@H](OC(C)=O)C(=O)[C@H]2[C@@]1(C)CC[C@H]1C(=O)O[C@H](c3ccoc3C3CC3)C[C@]21C,1,100
COC(=O)[C@@H]1C[C@H](OC(C)=O)C(=O)[C@H]2[C@@]1(C)CC[C@H]1C(=O)O[C@H](c3coc(C(F)(F)F)c3)C[C@]21C,3.1,100
COC(=O)[C@@H]1C[C@H](OC(C)=O)C(=O)[C@H]2[C@@]1(C)CC[C@H]1C(=O)O[C@H](c3ccoc3-c3cccc(C(F)(F)F)c3)C[C@]21C,27,100
COC(=O)[C@@H]1C[C@H](OC(C)=O)C(=O)[C@H]2[C@@]1(C)CC[C@H]1C(=O)O[C@H](c3ccoc3-c3ccc(N)cc3)C[C@]21C,620,65
CC#Cc1occc1[C@@H]1C[C@]2(C)[C@H]3C(=O)[C@@H](OC(C)=O)C[C@@H](C(=O)OC)[C@]3(C)CC[C@H]2C(=O)O1,26,100
COC(=O)[C@@H]1C[C@H](OC(C)=O)C(=O)[C@H]2[C@@]1(C)CC[C@H]1C(=O)O[C@H](c3ccoc3C#CCCCO)C[C@]21C,890,100
COC(=O)[C@@H]1C[C@H](OC(C)=O)C(=O)[C@H]2[C@@]1(C)CC[C@H]1C(=O)O[C@H](c3ccoc3-c3ccccc3C(F)(F)F)C[C@]21C,8.4,100
C=Cc1occc1[C@@H]1C[C@]2(C)[C@H]3C(=O)[C@@H](OC(C)=O)C[C@@H](C(=O)OC)[C@]3(C)CC[C@H]2C(=O)O1,0.96,100
COC(=O)[C@@H]1C[C@H](OC(C)=O)C(=O)[C@H]2[C@@]1(C)CC[C@H]1C(=O)O[C@H](c3ccoc3-c3ccsc3)C[C@]21C,4.3,100
